Measurements as given in ChEMBL document CHEMBL1141490, “Synthesis and evaluation of PSSRI-based inhibitors of Staphylococcus aureus multidrug efflux pumps” (Bioorg Med Chem Lett, 2008).
In brackets after ≈: the same amount, converted by molar mass.

What was measured:
[1] = system: Staphylococcus aureus; assay: Inhibition of NorA-mediated efflux in Staphylococcus aureus K2361; type: functional, organism-based
[2] = system: Staphylococcus aureus; assay: Inhibition of NorA efflux pump in Staphylococcus aureus K2361 at 1.58 uM MIC assessed as fold reduction in ethidium bromide minimum inhibitory concentration; type: functional
[3] = system: Pseudomonas aeruginosa; assay: Antimicrobial activity against Pseudomonas aeruginosa K2184 over expressing MexB efflux pump; type: functional
[4] = system: Escherichia coli; assay: Antimicrobial activity against Escherichia coli K2201; type: functional
[5] = system: Staphylococcus aureus; assay: Antimicrobial activity against Staphylococcus aureus K2886 over expressing MepA efflux pump; type: functional
[6] = system: Staphylococcus aureus; assay: Inhibition of MepA efflux pump in Staphylococcus aureus K2886 at 1/2 MIC assessed as fold reduction in ethidium bromide minimum inhibitory concentration
[7] = system: Staphylococcus aureus; assay: Antimicrobial activity against Staphylococcus aureus K1902; type: functional
[8] = system: Staphylococcus aureus; assay: Inhibition of NorA efflux pump in Staphylococcus aureus K2361 at 0.50 assessed as fold reduction in ethidium bromide minimum inhibitory concentration; type: functional; set-up: concentration or dose not given beside the values
[9] = system: Pseudomonas aeruginosa; assay: Antimicrobial activity against Pseudomonas aeruginosa K3082; type: functional
[10] = system: Staphylococcus aureus; assay: Antimicrobial activity against Staphylococcus aureus K2885; type: functional
[11] = system: Staphylococcus aureus; assay: Antimicrobial activity against Staphylococcus aureus K2361 over expressing NorA efflux pump; type: functional
[12] = system: Escherichia coli; assay: Antimicrobial activity against Escherichia coli K2203 over expressing AcrB efflux pump
[13] = system: Staphylococcus aureus; assay: Inhibition of MepA-mediated efflux in Staphylococcus aureus K2886; type: functional, organism-based
Outline: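 Efflux from MepA-overexpressing S. aureus K2886, done in duplicate. Reported as mean total efflux over a 5 min time course.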

[14] = system: Staphylococcus aureus; assay: Inhibition of MepA efflux pump in Staphylococcus aureus K2886 at 1.58 uM MIC assessed as fold reduction in ethidium bromide minimum inhibitory concentration; type: functional
[15] = system: Staphylococcus aureus; assay: Inhibition of NorA efflux pump in Staphylococcus aureus K2361 at 8.21 uM MIC assessed as fold reduction in ethidium bromide minimum inhibitory concentration; type: functional
[16] = system: Staphylococcus aureus; assay: Inhibition of MepA efflux pump in Staphylococcus aureus K2886 at 4.1 uM MIC assessed as fold reduction in ethidium bromide minimum inhibitory concentration; type: functional
[17] = system: Staphylococcus aureus; assay: Inhibition of MepA efflux pump in Staphylococcus aureus K2886 at 0.50 uM assessed as fold reduction in ethidium bromide minimum inhibitory concentration; type: functional
[18] = system: Staphylococcus aureus; assay: Inhibition of MepA efflux pump in Staphylococcus aureus K2886 at 4.16 uM assessed as fold reduction in ethidium bromide minimum inhibitory concentration; type: functional
[19] = system: Staphylococcus aureus; assay: Inhibition of NorA efflux pump in Staphylococcus aureus K2361 at 8.32 uM assessed as fold reduction in ethidium bromide minimum inhibitory concentration; type: functional
[20] = system: Staphylococcus aureus; assay: Inhibition of NorA efflux pump in Staphylococcus aureus K2361 at 0.79 uM MIC assessed as fold reduction in ethidium bromide minimum inhibitory concentration; type: functional
Outline: (§1)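 Ethidium bromide MIC was determined for the pump-expressing S. aureus strain, alone and with the efflux inhibitor added at 1/4 or 1/2 of the inhibitor's own MIC against that strain. Potentiation is expressed as fold lowering of the ethidium bromide MIC. Parent strains SA-K1902 and SA-K2885 were tested in the same way at 1/2 MIC.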

[21] = system: Staphylococcus aureus; assay: Inhibition of MepA efflux pump in Staphylococcus aureus K2886 at 0.39 uM assessed as fold reduction in ethidium bromide minimum inhibitory concentration; type: functional; outline: as §1

Row | SMILES | IC50 [1] [µM] | MIC [3] [µg/mL] | MIC [4] [µg/mL] | MIC [5] [µg/mL] | MIC [7] [µg/mL] | Fold change [8] | MIC [9] [µg/mL] | MIC [10] [µg/mL] | MIC [11] [µg/mL] | IC50 [13] [µM] | also measured
1 | Fc1ccc([C@@H]2CCNC[C@H]2CNc2ccccc2)cc1 | > 50 | – | – | – | – | – | – | – | – | – | –
2 | c1ccc(SC[C@H]2CCCNC2)cc1 | > 50 | – | – | – | – | – | – | – | – | – | –
3 | c1ccc(OC[C@H]2CCCNC2)cc1 | > 50 | – | – | – | – | – | – | – | – | – | –
4 | Fc1ccc([C@@H]2CCNC[C@H]2COc2ccccc2)cc1 | 22 | – | – | – | – | – | – | – | – | – | –
5 | c1ccc(NC[C@H]2CCCNC2)cc1 | > 50 | – | – | – | – | – | – | – | – | – | –
6 | Fc1ccc([C@@H]2CCNC[C@H]2/C=C/c2cc(Br)ccc2Cl)cc1 | < 10 | 100 (≈ 253 µM) | 100 (≈ 253 µM) | 25 (≈ 63.3 µM) | 25 (≈ 63.3 µM) | 64 | 100 (≈ 253 µM) | 25 (≈ 63.3 µM) | 25 (≈ 63.3 µM) | 20 | Fold change [2]: 16; Fold change [6]: >32; MIC [12]: 100 µg/mL (≈ 253 µM); Fold change [14]: 4
7 | Clc1ccc(Br)cc1OC[C@H]1CCCNC1 | 40 | 100 (≈ 328 µM) | 100 (≈ 328 µM) | > 100 | 100 (≈ 328 µM) | 64 | 100 (≈ 328 µM) | 100 (≈ 328 µM) | > 100 | < 10 | Fold change [15]: 16; Fold change [16]: 2; Fold change [17]: 8
8 | Clc1ccc(Br)cc1/C=C/[C@H]1CCCNC1 | 45 | 100 (≈ 333 µM) | 50 (≈ 166 µM) | 50 (≈ 166 µM) | 100 (≈ 333 µM) | >128 | 100 (≈ 333 µM) | 100 (≈ 333 µM) | 100 (≈ 333 µM) | < 10 | Fold change [18]: 4; Fold change [6]: 16; Fold change [19]: 64; MIC [12]: 100 µg/mL (≈ 333 µM)
9 | Fc1ccc([C@@H]2CCNC[C@H]2CSc2ccccc2)cc1 | 18 | – | – | – | – | – | – | – | – | – | –
10 | Fc1ccc([C@@H]2CCNC[C@H]2COc2cc(Br)ccc2Cl)cc1 | < 10 | 100 (≈ 251 µM) | 25 (≈ 62.7 µM) | 6.25 (≈ 15.7 µM) | 12.5 (≈ 31.4 µM) | 32 | 100 (≈ 251 µM) | 6.25 (≈ 15.7 µM) | 12.5 (≈ 31.4 µM) | 13 | Fold change [6]: 8; Fold change [20]: 4; Fold change [21]: 4; MIC [12]: 50 µg/mL (≈ 125 µM)
11 | COc1ccc(OC[C@H]2CCCNC2)cc1 | > 50 | – | – | – | – | – | – | – | – | – | –
12 | Fc1ccc([C@@H]2CCNC[C@H]2COc2ccc3c(c2)OCO3)cc1 [PAROXETINE] | 15 | – | – | – | – | – | – | – | – | < 10 | –
